In ChEMBL document CHEMBL1158847, “Litebamine N-homologues: preparation and anti-acetylcholinesterase activity” (J Nat Prod, 1998):

Assays:
Acetylcholinesterase = Acetylcholinesterase (Electrophorus electricus, UniProt O42275); assay: Inhibition of electric eel AChE by colorimetric method
Summary of the method: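 Ellman colorimetric assay. Enzyme 0.125 U preincubated 2 min at 37 °C with test samples and DTNB 0.3 mM in 0.1 M phosphate buffer, pH 8.0. Reaction started with 0.5 mM […]. Absorbance followed at 412 nm over time. IC50 taken from dose-response curves of at least four concentrations spanning 0-90% inhibition.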

[1] = Antiplatelet activity against rabbit platelets assessed as inhibition of arachidonic acid-induced thromboxane B2 formation at 15 uM; type: functional; details: Oryctolagus cuniculus, Platelet

Acetylcholinesterase, sequence (O42275 whole entry): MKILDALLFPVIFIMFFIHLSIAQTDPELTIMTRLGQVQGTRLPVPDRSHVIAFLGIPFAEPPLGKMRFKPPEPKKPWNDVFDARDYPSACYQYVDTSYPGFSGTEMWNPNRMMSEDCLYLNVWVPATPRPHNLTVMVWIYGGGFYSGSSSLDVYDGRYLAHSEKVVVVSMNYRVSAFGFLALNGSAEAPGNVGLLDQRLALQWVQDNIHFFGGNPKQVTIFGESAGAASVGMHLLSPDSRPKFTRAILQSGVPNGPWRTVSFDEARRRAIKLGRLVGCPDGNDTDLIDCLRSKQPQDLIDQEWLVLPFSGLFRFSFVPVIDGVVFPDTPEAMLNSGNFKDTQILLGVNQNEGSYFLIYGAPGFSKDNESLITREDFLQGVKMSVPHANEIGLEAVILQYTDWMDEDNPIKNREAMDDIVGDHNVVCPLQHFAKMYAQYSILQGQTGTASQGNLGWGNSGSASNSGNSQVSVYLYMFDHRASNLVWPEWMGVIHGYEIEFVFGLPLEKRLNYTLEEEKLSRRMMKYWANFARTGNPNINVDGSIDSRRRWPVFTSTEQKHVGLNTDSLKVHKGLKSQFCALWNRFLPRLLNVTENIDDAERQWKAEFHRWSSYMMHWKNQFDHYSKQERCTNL

| Structure (SMILES) | IC50 (Acetylcholinesterase) | inhibition at 15 µM [1] |
| --- | --- | --- |
| CCCNCCc1cc(O)c(OC)c2c1ccc1cc(O)c(OC)cc12 | 107 µM | – |
| COc1cc2c(ccc3c4c(c(O)c(OC)c32)CN(CC(C)C)CC4)cc1O | 6.51 µM | – |
| CCCN1CCc2c(c(O)c(OC)c3c2ccc2cc(O)c(OC)cc23)C1 | 7.21 µM | – |
| COc1cc2c(ccc3c(CCNC(C)C)cc(O)c(OC)c32)cc1O | 72 µM | – |
| COc1cc2c(ccc3c(CCNCC(C)C)cc(O)c(OC)c32)cc1O | 62 µM | – |
| CCC[N+]1(C)CCc2c(c(O)c(OC)c3c2ccc2cc(O)c(OC)cc23)C1 (stereo not given) | 2.79 µM | – |
| CCCCNCCc1cc(O)c(OC)c2c1ccc1cc(O)c(OC)cc12 | 111 µM | – |
| COc1cc2c(ccc3c4c(c(O)c(OC)c32)CN(C(C)C)CC4)cc1O | 6.8 µM | – |
| CCNCCc1cc(O)c(OC)c2c1ccc1cc(O)c(OC)cc12 | 27.2 µM | – |
| C=CCN1CCc2c(c(O)c(OC)c3c2ccc2cc(O)c(OC)cc23)C1 | 15.8 µM | – |
| CCN1CCc2c(c(O)c(OC)c3c2ccc2cc(O)c(OC)cc23)C1 | 14.5 µM | – |
| CCCCN1CCc2c(c(O)c(OC)c3c2ccc2cc(O)c(OC)cc23)C1 | 7.79 µM | – |
| COc1cc2c(ccc3c4c(c(O)c(OC)c32)CN(C)CC4)cc1O [LITEBAMINE] | 22 µM | 77% |
| COc1cc2c(ccc3c4c(c(O)c(OC)c32)CN(Cc2ccccc2)CC4)cc1O | 10.7 µM | – |
